Measurements from ChEMBL document CHEMBL4304743, “Discovery of ( E)- N1-(3-Fluorophenyl)- N3-(3-(2-(pyridin-2-yl)vinyl)-1 H-indazol-6-yl)malonamide (CHMFL-KIT-033) as a Novel c-KIT T670I Mutant Selective Kinase Inhibitor for Gastrointestinal Stromal Tumors (GISTs)” (J Med Chem, 2019).
Active and inactive are the calls of the source. The calls are words filed in the database; no cut-off is given here.

Key:
[1] = target: Mast/stem cell growth factor receptor Kit (Homo sapiens, UniProt P10721, T670I); test: Inhibition of TEL fused wild type c-KIT T670I mutant (unknown origin) transfected in mouse BaF3 cells assessed as reduction in phosphorylation at Y823 residue after 2 hrs by Western blot analysis; type: cell-based
Chain of Mast/stem cell growth factor receptor Kit (P10721 26-976 T670I limits assumed): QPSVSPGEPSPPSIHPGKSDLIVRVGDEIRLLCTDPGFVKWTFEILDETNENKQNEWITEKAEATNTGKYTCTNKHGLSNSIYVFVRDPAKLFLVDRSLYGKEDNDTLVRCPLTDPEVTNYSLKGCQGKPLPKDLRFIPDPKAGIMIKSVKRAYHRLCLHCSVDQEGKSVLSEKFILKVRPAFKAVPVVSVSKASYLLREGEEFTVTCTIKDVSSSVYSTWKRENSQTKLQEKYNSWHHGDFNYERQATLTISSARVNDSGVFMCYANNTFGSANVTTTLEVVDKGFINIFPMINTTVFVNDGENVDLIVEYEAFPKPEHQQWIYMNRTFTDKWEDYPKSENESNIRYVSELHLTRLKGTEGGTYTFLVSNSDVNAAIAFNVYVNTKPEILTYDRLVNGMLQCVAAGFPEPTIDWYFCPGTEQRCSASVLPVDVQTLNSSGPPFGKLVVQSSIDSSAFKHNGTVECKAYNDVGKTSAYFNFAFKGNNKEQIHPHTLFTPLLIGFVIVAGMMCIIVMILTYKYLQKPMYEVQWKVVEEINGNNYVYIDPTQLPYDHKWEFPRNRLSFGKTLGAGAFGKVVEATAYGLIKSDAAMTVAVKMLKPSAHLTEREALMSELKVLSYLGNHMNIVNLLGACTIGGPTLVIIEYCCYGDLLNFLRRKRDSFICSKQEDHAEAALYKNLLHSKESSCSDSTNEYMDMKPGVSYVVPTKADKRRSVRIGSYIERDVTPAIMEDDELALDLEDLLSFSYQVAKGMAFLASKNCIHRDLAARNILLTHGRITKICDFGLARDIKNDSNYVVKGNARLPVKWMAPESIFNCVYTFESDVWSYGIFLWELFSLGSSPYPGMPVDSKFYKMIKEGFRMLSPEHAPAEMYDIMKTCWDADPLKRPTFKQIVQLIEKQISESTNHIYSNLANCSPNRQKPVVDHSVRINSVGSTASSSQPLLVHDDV

[2] = target: T1, Serine/threonine-protein kinase PAK 2 (Homo sapiens, UniProt Q13177); test: Binding affinity to wild-type human partial length PAK2 (P151 to R525 residues) expressed in bacterial expression system assessed as enzyme remaining activity at 1 uM by Kinomescan assay relative to control
T1 sequence (Q13177 whole entry, the tested form may be a part): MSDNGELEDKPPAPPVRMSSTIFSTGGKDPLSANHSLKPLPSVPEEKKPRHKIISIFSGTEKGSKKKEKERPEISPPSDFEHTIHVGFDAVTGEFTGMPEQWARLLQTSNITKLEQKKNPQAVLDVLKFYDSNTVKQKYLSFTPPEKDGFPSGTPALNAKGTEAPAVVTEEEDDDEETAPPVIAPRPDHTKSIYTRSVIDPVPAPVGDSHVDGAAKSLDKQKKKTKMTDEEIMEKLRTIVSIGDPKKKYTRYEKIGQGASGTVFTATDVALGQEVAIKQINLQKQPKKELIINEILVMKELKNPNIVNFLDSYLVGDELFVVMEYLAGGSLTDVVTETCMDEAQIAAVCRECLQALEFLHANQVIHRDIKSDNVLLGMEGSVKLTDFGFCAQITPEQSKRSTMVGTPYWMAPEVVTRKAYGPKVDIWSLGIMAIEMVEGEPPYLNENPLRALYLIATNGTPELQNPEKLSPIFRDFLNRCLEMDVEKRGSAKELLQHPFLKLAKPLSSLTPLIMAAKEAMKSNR
Procedure, shortened: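 KINOMEscan competition binding panel of 468 kinases and mutants, compound at 1 μM; binding reported as percent of control.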

[3] = target: T1, Serine/threonine-protein kinase PAK 2; test: Inhibition of wild-type human partial length PAK2 (P151 to R525 residues) expressed in bacterial expression system after 1 hr by Z-LYTE assay
[4] = test system: Mast/stem cell growth factor receptor Kit (Homo sapiens), P10721 [V559D]; test: Binding affinity to human partial length c-KIT V559D mutant (Y545 to D952 residues) expressed in bacterial expression system assessed as enzyme remaining activity at 1 uM by Kinomescan method relative to control
Chain of Mast/stem cell growth factor receptor Kit (Homo sapiens), P10721 [V559D] (P10721 whole entry V559D, the tested form may be a part): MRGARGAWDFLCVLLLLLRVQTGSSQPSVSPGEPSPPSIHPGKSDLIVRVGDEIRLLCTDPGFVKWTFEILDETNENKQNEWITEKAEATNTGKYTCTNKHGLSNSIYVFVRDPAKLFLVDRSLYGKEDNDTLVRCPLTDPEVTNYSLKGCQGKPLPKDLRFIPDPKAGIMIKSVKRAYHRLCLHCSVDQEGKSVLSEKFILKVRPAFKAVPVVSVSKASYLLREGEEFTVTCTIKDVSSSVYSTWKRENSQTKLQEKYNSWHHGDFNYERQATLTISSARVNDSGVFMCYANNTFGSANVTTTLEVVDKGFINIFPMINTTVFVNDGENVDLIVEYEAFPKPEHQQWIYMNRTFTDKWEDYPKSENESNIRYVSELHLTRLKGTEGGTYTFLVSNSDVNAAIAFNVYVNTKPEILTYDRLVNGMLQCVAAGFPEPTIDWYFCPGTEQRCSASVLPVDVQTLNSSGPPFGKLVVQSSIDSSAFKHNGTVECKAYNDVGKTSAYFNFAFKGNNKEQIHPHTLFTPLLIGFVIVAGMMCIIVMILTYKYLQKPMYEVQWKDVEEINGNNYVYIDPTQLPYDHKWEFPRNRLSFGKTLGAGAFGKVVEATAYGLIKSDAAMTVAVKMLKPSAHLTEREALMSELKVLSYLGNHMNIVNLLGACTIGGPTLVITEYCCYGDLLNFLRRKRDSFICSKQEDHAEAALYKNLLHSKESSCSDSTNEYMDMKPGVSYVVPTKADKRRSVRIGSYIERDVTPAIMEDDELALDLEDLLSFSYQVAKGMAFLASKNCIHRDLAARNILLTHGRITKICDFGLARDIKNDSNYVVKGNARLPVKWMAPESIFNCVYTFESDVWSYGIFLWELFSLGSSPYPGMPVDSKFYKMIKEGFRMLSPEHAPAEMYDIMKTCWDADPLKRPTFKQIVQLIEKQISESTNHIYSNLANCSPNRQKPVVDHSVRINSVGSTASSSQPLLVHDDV
Procedure, shortened: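 KINOMEscan binding profile (DiscoverX) run at 1 μM against a panel of 468 kinases and mutants. Read-out is percent of control (%Ctrl) remaining bound.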

[5] = Antiproliferative activity against human GIST5R cells harboring c-KIT 560 to 578 deletion/T670I double mutant incubated for 72 hrs by CCK8 assay; type: functional
Procedure, shortened: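 Adherent GIST cells seeded at 1.5-5 × 10^4 cells/mL and left overnight at 37 °C, 5% CO2. Medium then replaced with medium holding serial compound dilutions; 72 h incubation. Viability by CCK-8, absorbance at 450 nm, normalized to DMSO control; GI50 from dose-response fit.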

[6] = test system: Mast/stem cell growth factor receptor Kit (Homo sapiens), P10721 [UNDEFINED MUTATION]; test: Inhibition of c-KIT 560 to 578 deletion/T670I double mutant in human GIST5R cells assessed as reduction in ERK phosphorylation at T202/Y204 residue at 0.1 uM to 3 uM after 1 hr by Western blot analysis; type: cell-based
Chain of Mast/stem cell growth factor receptor Kit (Homo sapiens), P10721 [UNDEFINED MUTATION] (P10721 whole entry, looked up, stated change not applied): as the sequence (P10721 whole entry V559D, the tested form may be a part) above, with D559V counted along it
Procedure, shortened: (§1)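 Serial compound dilutions applied for 1 h to GIST-T1, GIST-T1-T670I (CRISPR/Cas9 T670I knock-in, clone confirmed by Sanger sequencing) or GIST-5R cells in DMEM with 10% FBS. Cells then lysed and phospho-proteins detected by standard Western blotting.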

[7] = test system: Mast/stem cell growth factor receptor Kit (Homo sapiens), P10721 [UNDEFINED MUTATION]; test: Inhibition of c-KIT 560 to 578 deletion mutant in human GISTT1 cells assessed as reduction in S6 phosphorylation at S235/S236 residue at 0.1 uM to 3 uM after 1 hr by Western blot analysis; type: cell-based; procedure, shortened: as §1
[8] = test system: GISTT1; test: Induction of apoptosis in human GISTT1 cells harboring c-KIT 560 to 578 deletion/T670I double mutant assessed as increase in cleaved PARP level after 24 hrs by Western blot analysis; type: functional, cell-based
Procedure, shortened: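 GIST-T1-T670I cells grown in DMEM with 10% FBS, exposed to serially diluted compound for 24 h. Apoptosis read by Western blot with PARP and GAPDH antibodies.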

[9] = test system: GISTT1; test: Induction of cell cycle arrest in human GISTT1 cells harboring c-KIT 560 to 578 deletion mutant after 24 hrs; type: functional, cell-based
[10] = AUC (0 to t) in Sprague-Dawley rat at 1 mg/kg, iv measured after 2 to 720 mins by LC-tandem mass spectrometry analysis; type: ADME, organism-based; settings: in vivo
Procedure, shortened: (§2)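 Male Sprague-Dawley rats (190-210 g), fasted 12 h, randomized into two groups: 1 mg/kg i.v. or 10 mg/kg p.o., both formulated in 10% DMSO/90% of 5% glucose water. Blood sampled at 2-720 min (i.v.) or 5-720 min (p.o.). Plasma protein-precipitated with methanol, caffeine internal standard, LC-MS/MS. Noncompartmental analysis; triplicate, ±SD.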

[11] = Half-life in Sprague-Dawley rat at 1 mg/kg, iv measured after 2 to 720 mins by LC-tandem mass spectrometry analysis; type: ADME, organism-based; settings: in vivo; procedure, shortened: as §2
[12] = Apparent volume of distribution in Sprague-Dawley rat at 1 mg/kg, iv measured after 2 to 720 mins by LC-tandem mass spectrometry analysis; type: ADME, organism-based; settings: in vivo, read-out: Vz; procedure, shortened: as §2
[13] = Apparent clearance in Sprague-Dawley rat at 1 mg/kg, iv measured after 2 to 720 mins by LC-tandem mass spectrometry analysis; type: ADME, organism-based; settings: in vivo, read-out: CL(app) (converted); procedure, shortened: as §2
[14] = Half-life in Sprague-Dawley rat at 10 mg/kg, po measured after 5 to 720 mins by LC-tandem mass spectrometry analysis; type: ADME, organism-based; settings: in vivo; procedure, shortened: as §2
[15] = Apparent clearance in Sprague-Dawley rat at 10 mg/kg, po measured after 5 to 720 mins by LC-tandem mass spectrometry analysis; type: ADME, organism-based; settings: in vivo, read-out: CL(app) (converted); procedure, shortened: as §2
[16] = MRT (0 to infinity) in Sprague-Dawley rat at 10 mg/kg, po measured after 5 to 720 mins by LC-tandem mass spectrometry analysis; type: ADME, organism-based; settings: in vivo
Procedure, shortened: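 Male Sprague–Dawley rats (190-210 g), fasted 12 h, given 1 mg/kg i.v. or 10 mg/kg p.o. in DMSO/5% glucose water (1:9). Blood sampled at 2–720 min (i.v.) or 5–720 min (p.o.). Plasma proteins precipitated with methanol using caffeine internal standard, then LC-MS/MS. Noncompartmental analysis; F = AUC0-∞ ratio corrected for dose; triplicate ±SD.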

[17] = MRT (0 to infinity) in mouse at 1 mg/kg, iv measured after 2 to 720 mins by LC-tandem mass spectrometry analysis; type: ADME, organism-based; settings: in vivo
[18] = Tmax in mouse at 10 mg/kg, po measured after 5 to 720 mins by LC-tandem mass spectrometry analysis; type: ADME, organism-based; settings: in vivo
[19] = test system: Mus musculus; test: Inhibition of ERK phosphorylation at T202/Y204 residue in tumor of human GIST5R cells xenografted in nude mouse at 100 mg/kg, po administered as single dose and measured after 2 hrs; type: functional, organism-based
Procedure, shortened: (§3)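 Female nu/nu mice bearing subcutaneous GIST-5R tumors (cells in Matrigel, right flank) given one oral dose of 100 mg/kg in 0.5% methylcellulose/0.4% Tween80. Tumors collected over a 2 h time course. p-c-KIT, p-ERK and p-AKT measured alongside plasma drug levels.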

[20] = test system: Mus musculus; test: Inhibition of AKT phosphorylation at […] residue in tumor of human GIST5R cells xenografted in nude mouse at 100 mg/kg, po administered as single dose and measured after 2 hrs; type: functional, organism-based; procedure, shortened: as §3
[21] = test system: Mus musculus; test: Effect on body weight in nude mouse xenografted with human GIST5R cells at 25 to 100 mg/kg, po administered […] via gavage for 28 days; type: ADME, organism-based; settings: in vivo, 672 h
Procedure, shortened: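 Female nu/nu mice (5 weeks old) given subcutaneous right-flank GIST-5R cells in Matrigel. Dosing began at tumors of 200-400 mm3; randomized, 4 mice per group. Daily oral dosing (QD) at 25, 50 or 100 mg/kg in 0.5% methylcellulose/0.4% Tween80, or vehicle alone, for 28 days. Body weight and tumor volume, (W²×L)/2, measured daily; mean±SEM.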

O=C(CC(=O)Nc1ccc2c(/C=C/c3ccccn3)n[nH]c2c1)Nc1cccc(F)c1
EC50 [1]: 34 nM | Activity [2]: 0.1% | IC50 [3]: > 10000 nM | Activity [4]: < 1% | GI50 [5]: 475 nM | inhibition [6]: Active | inhibition [7]: Active | Activity [8]: Dose-dependent effect | Activity [9]: Dose-dependent effect | AUC(0-t) [10]: 259 ng·h/mL | half-life [11]: 10.4 h | Vd [12]: 49.3 L/kg | clearance [13]: 55 mL/min/kg | half-life [14]: 4.9 h | CL/F [15]: 207 mL/min/kg | MRT inf [16]: 5.4 h | MRT inf [17]: 0.4 h | Tmax [18]: 0.5 h | inhibition [19]: inactive | inhibition [20]: inactive | Activity [21]: Non-Toxic
